Measurements from ChEMBL document CHEMBL3132745, “Synthesis and Antimicrobial Activities of His(2-aryl)-Arg and Trp-His(2-aryl) Classes of Dipeptidomimetics” (Medchemcomm, 2014).
≈ marks a conversion by molar mass, not a printed value. Calls of active or inactive are those of the source. Residues, ends and D or L forms follow the SMILES beside them. *: point of attachment. Boc = CC(C)(C)OC(=O)*; NHBn = c1ccc(CN*)cc1

Key:
[1] = system: LLC-PK1; test: Cytotoxicity against pig LLC-PK1 cells assessed as cell viability after 48 hrs by neutral red uptake assay; assay type: cell-based, Sus scrofa; conditions: llc-pk1, 48 h
Procedure, shortened: (§1)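 Neutral red uptake assay on human cancer lines (SK-MEL, KB, BT-549, SK-OV-3) and noncancerous mammalian cells (VERO, LLC-PK1). Highest tested concentration was 10 µg/mL.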

[2] = system: Candida albicans; test: Antifungal activity against Candida albicans assessed as growth inhibition; assay type: functional, organism-based
[3] = system: SK-MEL; test: Cytotoxicity against human SK-MEL cells assessed as cell viability after 48 hrs by neutral red uptake assay; assay type: cell-based; procedure, shortened: as §1
[4] = system: Vero; test: Cytotoxicity against african green monkey Vero cells assessed as cell viability after 48 hrs by neutral red uptake assay; assay type: cell-based; conditions: chlorocebus sabaeus; procedure, shortened: as §1
[5] = Selectivity index, ratio of cytotoxicity against human BT549 cells to IC50 for Cryptococcus neoformans ATCC 90113; assay type: toxicity, cell-based, BT-549; conditions: read-out: Selectivity Index
[6] = system: Nakaseomyces glabratus; test: Antifungal activity against Candida glabrata assessed as growth inhibition; assay type: functional, organism-based
[7] = system: Aspergillus fumigatus; test: Antifungal activity against Aspergillus fumigatus assessed as growth inhibition; assay type: functional, organism-based
[8] = Selectivity index, ratio of cytotoxicity against pig LLC-PK1 cells to IC50 for Cryptococcus neoformans ATCC 90113; assay type: toxicity, cell-based; conditions: read-out: Selectivity Index
[9] = system: Cryptococcus neoformans; test: Antifungal activity against Cryptococcus neoformans ATCC 90113 assessed as growth inhibition after 70-74 hrs by CLSI method; assay type: functional, organism-based
[10] = system: BT-549; test: Cytotoxicity against human BT549 cells assessed as cell viability after 48 hrs by neutral red uptake assay; assay type: cell-based; conditions: bt-549, 48 h; procedure, shortened: as §1
[11] = system: KB; test: Cytotoxicity against human KB cells assessed as cell viability after 48 hrs by neutral red uptake assay; assay type: cell-based; procedure, shortened: as §1
[12] = Selectivity index, ratio of cytotoxicity against human KB cells to IC50 for Cryptococcus neoformans ATCC 90113; assay type: toxicity, cell-based; conditions: read-out: Selectivity Index
[13] = Selectivity index, ratio of cytotoxicity against human SKOV3 cells to IC50 for Cryptococcus neoformans ATCC 90113; assay type: toxicity, cell-based, SK-OV-3; conditions: read-out: Selectivity Index
[14] = system: Pichia kudriavzevii; test: Antifungal activity against Candida krusei assessed as growth inhibition; assay type: functional, organism-based
[15] = system: Escherichia coli; test: Antibacterial activity against Escherichia coli ATCC 35218 assessed as growth inhibition after 16-20 hrs by CLSI method; assay type: functional, organism-based
[16] = Selectivity index, ratio of cytotoxicity against human SK-MEL cells to IC50 for Cryptococcus neoformans ATCC 90113; assay type: toxicity, cell-based; conditions: read-out: Selectivity Index
[17] = Selectivity index, ratio of cytotoxicity against african green monkey Vero cells to IC50 for Cryptococcus neoformans ATCC 90113; assay type: toxicity, cell-based; conditions: read-out: Selectivity Index
[18] = system: SK-OV-3; test: Cytotoxicity against human SKOV3 cells assessed as cell viability after 48 hrs by neutral red uptake assay; assay type: cell-based; conditions: sk-ov-3, 48 h; procedure, shortened: as §1
[19] = system: Staphylococcus aureus; test: Antibacterial activity against methicillin-resistant Staphylococcus aureus ATCC 33591 assessed as growth inhibition after 16-20 hrs by CLSI method; assay type: functional, organism-based
[20] = system: Staphylococcus aureus; test: Antibacterial activity against Staphylococcus aureus ATCC 29213 assessed as growth inhibition after 16-20 hrs by CLSI method; assay type: functional, organism-based
[21] = Cryptococcus neoformans, ATCC 90113
[22] = Cryptococcus neoformans, ATCC 90113, read-out: IC50

Row | Compound | MIC [9] | Activity [1] [µg/mL] | growth inhibition (GI) [2] | Activity [3] [µg/mL] | Activity [4] [µg/mL] | growth inhibition (GI) [6] | growth inhibition (GI) [7] | IC50 [9, 22] [µg/mL] | Activity [10] [µg/mL] | Activity [11] [µg/mL] | growth inhibition (GI) [14] | growth inhibition (GI) [15] | Activity [18] [µg/mL] | MFC [9] | IC50 [9] | further results
1 | N[C@@H](Cc1c[nH]c2ccccc12)C(=O)N[C@@H](Cc1c[nH]c(-c2ccccc2)n1)C(=O)NCc1ccccc1 |  | > 10 | inactive | > 10 | > 10 | inactive | inactive | 2.04 (≈ 4.03 µM) | > 10 | > 10 | inactive | inactive | > 10 |  |  | selectivity ratio [5]: > 4.9; selectivity ratio [8]: > 4.9; MFC [9, 21]: 5 µg/mL (≈ 9.87 µM); MIC [9, 21]: 5 µg/mL (≈ 9.87 µM); selectivity ratio [12]: > 4.9; selectivity ratio [13]: > 4.9; selectivity ratio [16]: > 4.9; selectivity ratio [17]: > 4.9
2 | COC(=O)[C@H](CCCNC(=N)N)NC(=O)[C@H](Cc1c[nH]c(-c2ccc(-c3ccccc3)cc2)n1)NC(=O)OC(C)(C)C |  | > 10 | inactive | > 10 | > 10 | inactive | inactive | 4.91 (≈ 8.5 µM) | > 10 | > 10 | inactive | inactive | > 10 |  |  | selectivity ratio [5]: > 2; selectivity ratio [8]: > 2; MFC [9, 21]: 10 µg/mL (≈ 17.3 µM); MIC [9, 21]: 10 µg/mL (≈ 17.3 µM); selectivity ratio [12]: > 2; selectivity ratio [13]: > 2; selectivity ratio [16]: > 2; selectivity ratio [17]: > 2
3 | COC(=O)[C@H](Cc1c[nH]c(-c2ccc(C(C)(C)C)cc2)n1)NC(=O)[C@H](Cc1c[nH]c2ccccc12)NC(=O)OC(C)(C)C | inactive | > 10 | inactive | > 10 | > 10 | inactive | inactive | 18.7 (≈ 31.8 µM) | > 10 | > 10 | inactive | inactive | > 10 | inactive |  | IC50 [19]: Not Active; MBC [19]: inactive; MIC [19]: inactive; IC50 [20]: 15.1 µg/mL (≈ 25.6 µM); MBC [20]: inactive; MIC [20]: inactive
4 | COC(=O)[C@H](Cc1c[nH]c(-c2ccc(-c3ccccc3)cc2)n1)NC(=O)[C@H](Cc1c[nH]c2ccccc12)NC(=O)OC(C)(C)C | inactive | > 10 | inactive | > 10 | > 10 | inactive | inactive |  | > 10 | > 10 | inactive | inactive | > 10 | inactive | Not Active | IC50 [19]: Not Active; MBC [19]: inactive; MIC [19]: inactive; IC50 [20]: 19 µg/mL (≈ 31.2 µM); MBC [20]: inactive; MIC [20]: inactive
5 | CC(C)(C)OC(=O)N[C@@H](Cc1c[nH]c2ccccc12)C(=O)N[C@@H](Cc1c[nH]c(-c2ccc(C(C)(C)C)cc2)n1)C(=O)NCc1ccccc1 | inactive | > 10 | inactive | > 10 | > 10 | inactive | inactive |  | > 10 | > 10 | inactive | inactive | > 10 | inactive | Not Active | IC50 [19]: Not Active; MBC [19]: inactive; MIC [19]: inactive; IC50 [20]: 10.2 µg/mL (≈ 15.3 µM); MBC [20]: inactive; MIC [20]: inactive
6 | COC(=O)[C@H](Cc1c[nH]c(-c2ccc(C)cc2)n1)NC(=O)[C@@H](N)Cc1c[nH]c2ccccc12 | inactive | > 10 | inactive | > 10 | > 10 | inactive | inactive | 11.9 (≈ 26.7 µM) | > 10 | > 10 | inactive | inactive | > 10 | inactive |  | 
7 | CC(C)(C)OC(=O)N[C@@H](Cc1c[nH]cn1)C(=O)N[C@@H](CCCNC(=N)N)C(=O)NCc1ccccc1 (Boc-His-Arg-NHBn) | inactive | > 10 | inactive | > 10 | > 10 | inactive | inactive |  | > 10 | > 10 | inactive | inactive | > 10 | inactive | Not Active | 

The next lines start with results.

Row | MIC [9] | Compound | Activity [1] [µg/mL] | growth inhibition (GI) [2] | Activity [3] [µg/mL] | Activity [4] [µg/mL] | growth inhibition (GI) [6] | growth inhibition (GI) [7] | IC50 [9, 22] [µg/mL] | Activity [10] [µg/mL] | Activity [11] [µg/mL] | growth inhibition (GI) [14] | growth inhibition (GI) [15] | Activity [18] [µg/mL] | MFC [9] | IC50 [9] | further results
8 | inactive | N=C(N)NCCC[C@H](NC(=O)[C@@H](N)Cc1c[nH]cn1)C(=O)NCc1ccccc1 (H-His-Arg-NHBn) | > 10 | inactive | > 10 | > 10 | inactive | inactive |  | > 10 | > 10 | inactive | inactive | > 10 | inactive | Not Active | 
9 | inactive | CC(C)(C)OC(=O)N[C@@H](Cc1c[nH]c2ccccc12)C(=O)N[C@@H](Cc1c[nH]c(-c2ccccc2)n1)C(=O)NCc1ccccc1 | > 10 | inactive | > 10 | > 10 | inactive | inactive |  | > 10 | > 10 | inactive | inactive | > 10 | inactive | Not Active | 
10 | inactive | N[C@@H](Cc1c[nH]c2ccccc12)C(=O)N[C@@H](Cc1c[nH]c(-c2cccc3ccccc23)n1)C(=O)NCc1ccccc1 | > 10 | inactive | > 10 | > 10 | inactive | inactive |  | > 10 | > 10 | inactive | inactive | > 10 | inactive | Not Active | 
11 | inactive | COC(=O)[C@H](CCCNC(=N)N)NC(=O)[C@H](Cc1c[nH]c(-c2ccc(OC)cc2)n1)NC(=O)OC(C)(C)C | > 10 | inactive | > 10 | > 10 | inactive | inactive |  | > 10 | > 10 | inactive | inactive | > 10 | inactive | Not Active | 
12 | inactive | N[C@@H](Cc1c[nH]c2ccccc12)C(=O)N[C@@H](Cc1c[nH]cn1)C(=O)NCc1ccccc1 (H-Trp-His-NHBn) | > 10 | inactive | > 10 | > 10 | inactive | inactive |  | > 10 | > 10 | inactive | inactive | > 10 | inactive | Not Active | 
